Assay results taken from ChEMBL document CHEMBL2203085, “Modification of a promiscuous inhibitor shifts the inhibition from γ-secretase to FLT-3” (Bioorg Med Chem Lett, 2012).
pIC50: −log10 of the molar value.

Legend:
Assay type in all cases: cell-based
H4 [1] = experiment: Cytotoxicity against human H4 cells at 40 uM; conditions: h4, 40 µM
Procedure, shortened: (§1)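 H4 APP#9 cells were used for cell-based toxicity testing, and toxicity was scored as yes or no at each concentration tested.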

Gamma-secretase = experiment: Inhibition of gamma secretase in human H4 cells expressing APP695 assessed as inhibition of Abeta42 production after 20 to 24 hrs by liquid phase electrochemiluminescence assay
Procedure, shortened: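 Aβ42 generation in H4 APP#9 cells was quantified by a previously described liquid-phase electrochemiluminescence (LPECL) assay of the Aβ42 isoform as the read-out of γ-secretase inhibition.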

H4 [2] = experiment: Cytotoxicity against human H4 cells at 80 uM; conditions: h4, 80 µM; procedure, shortened: as §1
H4 [3] = experiment: Cytotoxicity against human H4 cells at 160 uM; conditions: h4, 160 µM; procedure, shortened: as §1
H4 [4] = experiment: Cytotoxicity against human H4 cells at 20 uM; conditions: h4, 20 µM; procedure, shortened: as §1

| Compound | Activity (H4 [1]) | pIC50 (Gamma-secretase) | Activity (H4 [2]) | Activity (H4 [3]) | Activity (H4 [4]) |
| --- | --- | --- | --- | --- | --- |
| N#Cc1cccc(COc2ccc(/C=C3\C(=O)Nc4ccc(Cl)cc43)cc2)c1 | Non-toxic | < 4.40 |  |  |  |
| CN(C)c1ccc(/N=N/c2ccc(/C=C3\C(=O)Nc4ccccc43)cc2)cc1 |  | < 4.10 | Non-toxic |  |  |
| N#Cc1ccc(COc2ccc(/C=C3\C(=O)Nc4ccc(Cl)cc43)cc2)cc1 | Non-toxic | 4.56 |  |  |  |
| COc1cc(OCCN(C)C)ccc1/C=C1\C(=O)Nc2ccc(Cl)cc21 | Non-toxic | 5.00 |  |  |  |
| O=C1Nc2ccc(Cl)cc2/C1=C/c1ccc(O)cc1 | Non-toxic | 4.32 |  |  |  |
| O=C1Nc2ccc(Cl)cc2/C1=C/c1ccc(OCCCCl)cc1 | Toxic | 5.33 |  |  |  |
| COc1cc(/C=C2\C(=O)Nc3ccc(Cl)cc32)ccc1OCCN(C)C | Toxic | 4.94 |  |  |  |
| COc1cc(/C=C2\C(=O)Nc3ccc(Cl)cc32)ccc1-n1cnc(C)c1 |  | 5.17 | Toxic |  |  |
| N#CCCCOc1ccc(/C=C2\C(=O)Nc3ccc(Cl)cc32)cc1 | Toxic | < 4.40 |  |  |  |
| Cn1c2ccccc2c2cc(/C=C3\C(=O)Nc4ccccc43)ccc21 |  | 4.56 | Toxic |  |  |
| COc1cc(/C=C2\C(=O)Nc3ccc(Cl)cc32)ccc1OCCCC#N |  | < 3.80 |  | Non-toxic |  |
| COc1cc(/C=C2\C(=O)Nc3ccc(Cl)cc32)ccc1S(C)(=O)=O |  | 5.14 |  |  | Toxic |
